Experimental data published in ChEMBL document CHEMBL1126013, “Synthesis and evaluation of some water-soluble prodrugs and derivatives of taxol with antitumor activity” (J Med Chem, 1992).

What was measured:
[1] = Solubility in water; type: physicochemical; conditions: read-out: S
[2] = test system: B16; assay: Concentration required to inhibit the proliferation of B16 melanoma cells was determined; type: functional, cell-based; conditions: Mus musculus
[3] = test system: B16; assay: Percentage change in cell number of B16 melanoma cells treated with 10e-5 M dose; type: functional, Mus musculus
Procedure, shortened: (§1)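 B16 melanoma cells exposed to 10⁻⁵ or 10⁻⁶ M compound for 8 h, then rinsed three times with fresh medium. Cells then grown in drug-free medium for 48 h and counted. Result given as percent change relative to the cell number at time zero. Controls are the average of three experiments.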

[4] = test system: B16; assay: Percentage change in cell number of B16 melanoma cells treated with 10e-6 M dose; type: functional, Mus musculus; procedure, shortened: as §1
[5] = test system: B16; assay: Relative effect on B16 melanoma cell proliferation was determined [IC50 (taxol)/IC50 (derivative)]; type: functional, Mus musculus
[6] = species: Bos taurus; assay: Relative effect on microtubular assembly (Tubulin polymerized by derivative/tubulin polymerized by taxol); type: functional
Procedure, shortened: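 Bovine brain tubulin, purified from microtubule-associated proteins by phosphocellulose chromatography, used at 10 μM. Turbidity followed at 350 nm. Polymer pelleted at 200000g, 37 °C, 4 min, depolymerized on ice, and protein measured by Bradford.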

[7] = test system: Mus musculus; assay: Initial average tumor weight was measured in mice induced with human mammary carcinoma at a dose of 4.13 mg/Kg; type: functional
Procedure, shortened: (§2)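 MX-1 human mammary carcinoma xenograft implanted under the renal capsule in mice. Study run at the National Cancer Institute following NIH Publication No. 84-2635. Tumor weights recorded at the start and at the end. Survivors counted after 11 days. %T/C = (Δ tumor weight treated/Δ tumor weight control) × 100 where the tumor grows, and (Δ tumor weight treated/initial control tumor weight) × 100 where it regresses.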

[8] = test system: Mus musculus; assay: Initial average tumor weight was measured in mice induced with human mammary carcinoma at a dose of 8.25 mg/Kg; type: functional; procedure, shortened: as §2
[9] = test system: Mus musculus; assay: Initial average tumor weight was measured in mice induced with human mammary carcinoma at a dose of 16.5 mg/Kg; type: functional; procedure, shortened: as §2
[10] = test system: Mus musculus; assay: Number of survivors after 11 days at a dose of 16.5 mg/Kg tested in 4 mice; type: functional
Procedure, shortened: (§3)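 MX-1 human mammary carcinoma xenograft implanted under the renal capsule of mice. The study was run at the National Cancer Institute following the procedures of NIH Publication No. 84-2635. Average tumor weight was recorded at the start and end of treatment, and survivors were counted after 11 days. Dosed groups were compared with an untreated control group.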

[11] = test system: Mus musculus; assay: Number of survivors after 11 days at a dose of 33 mg/Kg tested in 5 mice; type: functional; procedure, shortened: as §3
[12] = test system: Mus musculus; assay: Tumor growth or regression measured as Percent treated by control at a dose of 8.25 mg/Kg to mice with MX-1 xenograft; type: functional
Procedure, shortened: (§4)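 Subrenal capsule human mammary carcinoma (MX-1) xenograft in mice, run at the National Cancer Institute by NIH Publication No. 84-2635 procedures. Initial and final average tumor weights recorded, with survivors counted after 11 days. %T/C is (Δ tumor weight treated/Δ tumor weight controls)×100 for growing tumors. For regressing tumors it is (Δ tumor weight treated/initial control tumor weight)×100.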

[13] = test system: Mus musculus; assay: Tumor growth or regression measured as Percent treated by control at a dose of 33 mg/Kg to mice with MX-1 xenograft; CR refers to complete remission or when the tumor is no longer detectable; type: functional, organism-based; procedure, shortened: as §2
[14] = test system: Mus musculus; assay: Tumor growth or regression measured as Percent treated by control at a dose of 4.13 mg/Kg to mice with MX-1 xenograft; type: functional; procedure, shortened: as §4
[15] = test system: Mus musculus; assay: Number of survivors after 11 days at a dose of 4.13 mg/Kg tested in 5 mice; type: functional; procedure, shortened: as §3
[16] = test system: Mus musculus; assay: Tumor growth or regression measured as Percent treated by control at a dose of 16.5 mg/Kg to mice with MX-1 xenograft; type: functional; procedure, shortened: as §2
[17] = test system: Mus musculus; assay: Number of survivors after 11 days at a dose of 8.25 mg/Kg tested in 4 mice; type: functional; procedure, shortened: as §3
[18] = test system: Mus musculus; assay: Final average tumor weight was measured in mice induced with human mammary carcinoma at a dose of 4.13 mg/Kg; type: functional; procedure, shortened: as §2
[19] = test system: Mus musculus; assay: Final average tumor weight was measured in mice induced with human mammary carcinoma at a dose of 16.5 mg/Kg; type: functional; procedure, shortened: as §2
[20] = test system: Mus musculus; assay: Final average tumor weight was measured in mice induced with human mammary carcinoma at a dose of 8.25 mg/Kg; type: functional; procedure, shortened: as §2
[21] = test system: Mus musculus; assay: Antitumor activity of taxoland the derivative against mammary carcinoma xenograft in mice; type: functional; procedure, shortened: as §2
[22] = test system: Mus musculus; assay: final average tumor weight was measured in mice induced with human mammary carcinoma at a dose of 33 mg/Kg; type: functional; procedure, shortened: as §4
[23] = test system: Mus musculus; assay: Initial average tumor weight was measured in mice induced with human mammary carcinoma at a dose of 33 mg/Kg; type: functional; procedure, shortened: as §2
[24] = test system: Mus musculus; assay: Initial average tumor weight was measured in mice induced with human mammary carcinoma at a dose of 15 mg/Kg; type: functional; procedure, shortened: as §2
[25] = test system: Mus musculus; assay: Initial average tumor weight was measured in mice induced with human mammary carcinoma at a dose of 22.4 mg/Kg; type: functional; procedure, shortened: as §2
[26] = test system: Mus musculus; assay: Initial average tumor weight was measured in mice induced with human mammary carcinoma at a dose of 4.45 mg/Kg; type: functional; procedure, shortened: as §2
[27] = test system: Mus musculus; assay: Initial average tumor weight was measured in mice induced with human mammary carcinoma at a dose of 6.67 mg/Kg; type: functional; procedure, shortened: as §2
[28] = test system: Mus musculus; assay: Initial average tumor weight was measured in mice induced with human mammary carcinoma at a dose of 10 mg/Kg; type: functional; procedure, shortened: as §2
[29] = test system: Mus musculus; assay: Number of survivors after 11 days at a dose of 15 mg/Kg tested in 6 mice; type: functional; procedure, shortened: as §3
[30] = test system: Mus musculus; assay: Number of survivors after 11 days at a dose of 22.4 mg/Kg tested in 6 mice; type: functional; procedure, shortened: as §3
[31] = test system: Mus musculus; assay: Number of survivors after 11 days at a dose of 4.45 mg/Kg tested in 5 mice; type: functional; procedure, shortened: as §3
[32] = test system: Mus musculus; assay: Tumor growth or regression measured as Percent treated by control at a dose of 6.67 mg/Kg to mice with MX-1 xenograft; CR refers to complete remission or when the tumor is no longer detectable; type: functional, organism-based; procedure, shortened: as §4
[33] = test system: Mus musculus; assay: Tumor growth or regression measured as Percent treated by control at a dose of 22.4 mg/Kg to mice with MX-1 xenograft; Tox refers to toxicity or when < 65% of the animals survive the test; type: functional, organism-based; procedure, shortened: as §2
[34] = test system: Mus musculus; assay: Tumor growth or regression measured as Percent treated by control at a dose of 4.45 mg/Kg to mice with MX-1 xenograft; CR refers to complete remission or when the tumor is no longer detectable; type: functional, organism-based; procedure, shortened: as §4
[35] = test system: Mus musculus; assay: Number of survivors after 11 days at a dose of 10 mg/Kg tested in 6 mice; type: functional; procedure, shortened: as §3
[36] = test system: Mus musculus; assay: Tumor growth or regression measured as Percent treated by control at a dose of 10 mg/Kg to mice with MX-1 xenograft; type: functional; procedure, shortened: as §2
[37] = test system: Mus musculus; assay: Tumor growth or regression measured as Percent treated by control at a dose of 15 mg/Kg to mice with MX-1 xenograft; CR refers to complete remission or when the tumor is no longer detectable; type: functional, organism-based; procedure, shortened: as §2
[38] = test system: Mus musculus; assay: Number of survivors after 11 days at a dose of 6.67 mg/Kg tested in 5 mice; type: functional; procedure, shortened: as §3
[39] = test system: Mus musculus; assay: Final average tumor weight was measured in mice induced with human mammary carcinoma at a dose of 4.45 mg/Kg; type: functional; procedure, shortened: as §2
[40] = test system: Mus musculus; assay: Final average tumor weight was measured in mice induced with human mammary carcinoma at a dose of 22.4 mg/Kg; type: functional; procedure, shortened: as §2
[41] = test system: Mus musculus; assay: Final average tumor weight was measured in mice induced with human mammary carcinoma at a dose of 10 mg/Kg; type: functional; procedure, shortened: as §2
[42] = test system: Mus musculus; assay: Final average tumor weight was measured in mice induced with human mammary carcinoma at a dose of 15 mg/Kg; type: functional; procedure, shortened: as §2
[43] = test system: Mus musculus; assay: Final average tumor weight was measured in mice induced with human mammary carcinoma at a dose of 6.67 mg/Kg; type: functional; procedure, shortened: as §2

**Q.** With `CC(=O)O[C@H]1C(=O)[C@]2(C)[C@@H](OC(=O)CN(C)C)C[C@H]3OC[C@@]3(OC(C)=O)[C@H]2[C@H](OC(=O)c2ccccc2)[C@]2(O)C[C@H](OC(=O)[C@H](O)[C@@H](NC(=O)c3ccccc3)c3ccccc3)C(C)=C1C2(C)C.CS(=O)(=O)O` as the compound, how does the solubility [1] read?
**A.** Its solubility is > 1870 µM.

**Q.** And the IC50 [2]?
**A.** Its IC50 is 44 nM.

**Q.** And the “Change in cell number” value [3]?
**A.** The value was -60%.

**Q.** And the “Change in cell number” value [4]?
**A.** Its value is 222%.

**Q.** And the Relative effect [5]?
**A.** The Relative effect was 0.43.

**Q.** And the Relative effect [6]?
**A.** The Relative effect was 0.77.

**Q.** What about the “Initial average tumor weight” value [7] of the same compound?
**A.** Its value is 0.74 mg.

**Q.** What about the “Initial average tumor weight” value [8] of the same compound?
**A.** Its value is 0.81 mg.

**Q.** And the “Initial average tumor weight” value [9]?
**A.** The value was 0.59 mg.

**Q.** What about the No. of survivors [10] of the same compound?
**A.** The No. of survivors was 3.

**Q.** What about the No. of survivors [11] of the same compound?
**A.** Its No. of survivors is 4.

**Q.** What about the T/C [12] of the same compound?
**A.** The T/C was 23%.

**Q.** And the T/C [13]?
**A.** Its T/C is “Complete remission”.

**Q.** And the T/C [14]?
**A.** Its T/C is 34%.

**Q.** And the No. of survivors [15]?
**A.** The No. of survivors was 4.

**Q.** And the T/C [16]?
**A.** The T/C was -93%.

**Q.** And the No. of survivors [17]?
**A.** The No. of survivors was 4.

**Q.** And the “Final average tumor weight” value [18]?
**A.** Its value is 5.66 mg.

**Q.** What about the “Final average tumor weight” value [19] of the same compound?
**A.** The value was 0.04 mg.

**Q.** What about the “Final average tumor weight” value [20] of the same compound?
**A.** The value was 4.19 mg.

**Q.** And the Relative antitumor activity [21]?
**A.** Its Relative antitumor activity is 3.

**Q.** And the “Final average tumor weight” value [22]?
**A.** The value was 0 mg.

**Q.** And the “Initial average tumor weight” value [23]?
**A.** The value was 0.74 mg.

**Q.** What does the source list for `CC(=O)O[C@H]1C(=O)[C@@]2(C)[C@H]([C@H](OC(=O)c3ccccc3)[C@]3(O)C[C@H](OC(=O)[C@H](O)[C@@H](NC(=O)c4ccccc4)c4ccccc4)C(C)=C1C3(C)C)[C@]1(OC(C)=O)CO[C@@H]1C[C@@H]2O` [PACLITAXEL]?
**A.** IC50 [2]: 19 nM; Change in cell number [3]: 75%; Change in cell number [4]: 252%; Relative effect [5]: 1; Relative effect [6]: 1; Initial average tumor weight [24]: 0.81 mg; Initial average tumor weight [25]: 0.6 mg; Initial average tumor weight [26]: 0.79 mg; Initial average tumor weight [27]: 0.74 mg; Initial average tumor weight [28]: 0.58 mg; No. of survivors [29]: 6; No. of survivors [30]: 3; No. of survivors [31]: 5; T/C [32]: Complete remission; T/C [33]: Toxic; T/C [34]: Complete remission; No. of survivors [35]: 6; T/C [36]: -84%; T/C [37]: Complete remission; No. of survivors [38]: 5; Final average tumor weight [39]: 0 mg; Final average tumor weight [40]: 0 mg; Final average tumor weight [41]: 0.09 mg; Final average tumor weight [42]: 0 mg; Final average tumor weight [43]: 0 mg; Relative antitumor activity [21]: 1
